The nature of this series: Toxicity liver stage against HepG2, at 10uM. Format: cell-based. The arrangement: test concentration 10 uM, cell line HepG2-A16-CD81EGFP. Particulars: human, HepG2-A16-CD81EGFP cells; read-out: INHIBITION
Put shortly:
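Uninfected HepG2-A16-CD81EGFP cells, 3 × 10^3 per well, 1536-well, plated on prespotted compound at 10 μM final, parasite-free screening media added to match infected plates; puromycin 10 μM positive, DMSO 0.5% negative; run in parallel with 48 h PbLuc assay at 37 °C, 5% CO2; viability by CellTiter-Glo luminescence, normalized to controls.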
As to `O=C1CCCc2cc(-c3csc(CCN4CCOC4=O)n3)ccc2N1`, the cytotoxicity at 10 µM stood at 0.196%.

For `Cc1ccc(C(CC(=O)O)NC(=O)CCc2cccs2)cc1` (stereo not given), the cytotoxicity at 10 µM was -4.32%.

Take `COCC(=O)Nc1ccc(-c2noc([C@@H]3CCCN3CC(C)C)n2)cn1`: the cytotoxicity at 10 µM stood at 5.82%.

`COCCCNC(=O)Nc1ncc(-c2cccc(OC)c2)n1CCOC`: the cytotoxicity at 10 µM stood at 18.6%.

With `O=C(NCc1ccccc1)NCC1CCN(Cc2ccsc2)CC1`, the cytotoxicity at 10 µM is -14.1%.

On to `CCc1ccc(S(=O)(=O)NCCOc2ccc3nnc(C)n3n2)s1`, for which the cytotoxicity at 10 µM was -6.98%.

Regarding `CCc1ccc(C(=O)N2CCCC3(CCCC(=O)N3C)C2)cc1` (stereo not given), the cytotoxicity at 10 µM was -5.72%.

For the compound `O=C(c1cc(-n2cnnn2)ccc1Cl)N1CCOCC1`, the cytotoxicity at 10 µM stood at 6.22%.

As for `COCCCNC(=O)c1c(-n2cnnn2)sc2c1CCC2`, the cytotoxicity at 10 µM was 11.4%.

For `COc1ccc(-c2ccnc3nc(N4CCCCC4)[nH]c(=O)c23)cc1`, the cytotoxicity at 10 µM was found to be 5.31%.

Turning to `CCN(CC)CCNC(=O)c1cc(OC)c2ccoc2c1`, the cytotoxicity at 10 µM is -0.971%.

For `NC(=O)C1(CCCc2ccccn2)CCCN(CCO)C1` (stereo not given), the cytotoxicity at 10 µM was 3.38%.

As to `CC(=O)NCC(=O)N1C[C@@H]2CC[C@H](Oc3ccccc3Cl)[C@@H]2C1`, the cytotoxicity at 10 µM worked out at 9.16%.

Regarding `O=C(Cc1ccsc1)N1CCC(O)(CN2CCc3ccccc3C2)C1` (stereo not given), the cytotoxicity at 10 µM is -7.27%.

`CC(=O)N1C[C@@H](c2ccsc2)[C@@H]2CN(CC3CCCCC3)CC[C@@H]21`: the cytotoxicity at 10 µM was -7.99%.

`c1cnc(N2CCC(OCC3CCCCO3)CC2)nc1` (stereo not given): the cytotoxicity at 10 µM was -11.4%.

Take `NC(=O)N1CCCN(CCCSCc2ccccc2)CC1`: the cytotoxicity at 10 µM is -2.17%.

Consider `CN(C(=O)c1ccccc1N(C)S(C)(=O)=O)c1ccc(C(C)(C)C)cc1`, for which the cytotoxicity at 10 µM turned out to be 5.17%.

As to `Cc1cnn(C2CCCN(C(=O)c3cc(-c4ccco4)[nH]n3)C2)c1` (stereo not given), the cytotoxicity at 10 µM was -9.48%.

For the compound `CS(=O)(=O)c1ccc2c(c1)N(C(=O)Cc1cccc(F)c1)CCC2`, the cytotoxicity at 10 µM turned out to be 14.9%.

For `CNS(=O)(=O)c1ccc(F)c(C(=O)NCc2ccnc(OC)c2)c1`, the cytotoxicity at 10 µM was -9.8%.

`CNC(=O)CCS(=O)(=O)Cc1nnnn1-c1ccccc1`: the cytotoxicity at 10 µM amounted to 15.3%.

Regarding `CCOc1c(F)cccc1C(=O)N(CC)C(C)c1ccncc1` (stereo not given), the cytotoxicity at 10 µM was 11%.

As for `O=C(Cn1cc(C2CC2)nn1)N(Cc1ccco1)Cc1cccs1`, the cytotoxicity at 10 µM is -13.3%.

For `O=C(c1ccc(CN2CCCCC2)cc1)N1CCCC1c1cccs1` (stereo not given), the cytotoxicity at 10 µM was -7.15%.

Take `COc1ccc(CN(C(=O)CCC(C)C)c2cnn(C)c2)c(OC)c1`: the cytotoxicity at 10 µM was -1.35%.

Turning to `Cc1cc(C)c(S(=O)(=O)Nc2c(C)noc2C)cc1C(=O)O`, the cytotoxicity at 10 µM is -8.18%.

Regarding `CCCNC(=O)c1cc(Br)c2c(c1)OCCO2`, the cytotoxicity at 10 µM is 9.65%.

Take `CN(C)c1ncccc1CNC(=O)N(Cc1ccccc1F)C1CC1`: the cytotoxicity at 10 µM was 2.6%.

Consider `CN(CCC(F)(F)F)C(=O)C1CSCN1C(=O)C(C)(C)C` (stereo not given), for which the cytotoxicity at 10 µM worked out at 9.07%.

On to `Cc1noc(C(C)C)c1C(=O)NS(=O)(=O)c1cccnc1`, for which the cytotoxicity at 10 µM turned out to be 0.345%.

With `CC(C)CN1CCC(NC(=O)c2ccc(F)cc2F)CC1`, the cytotoxicity at 10 µM is -3.1%.

Turning to `CN(C)CC1CN(c2ncnc3ccsc23)CCO1` (stereo not given), the cytotoxicity at 10 µM was found to be 12%.

Take `O=C(NCc1ccc(Cl)cc1Cl)NCC1(O)CCSC1` (stereo not given): the cytotoxicity at 10 µM was -9.12%.

`CCN(CC1CCOC1)C(=O)c1cc(OC)c2c(c1)OCCO2` (stereo not given): the cytotoxicity at 10 µM was -7.35%.

For the compound `COc1cc(C(=O)N(C)Cc2cc(C(=O)O)c(C)o2)cc(OC)c1OC`, the cytotoxicity at 10 µM was -1.76%.

As to `CCN(C(=O)NCc1cccnc1N(C)C)C(C)c1cccnc1` (stereo not given), the cytotoxicity at 10 µM is -4.6%.

As for `CS(=O)(=O)CCN(CCc1cccc(F)c1)C1CC1`, the cytotoxicity at 10 µM was found to be 11.4%.

In the case of `Cc1csc(NC(=O)C2CCN(Cc3cccc4c3OCCO4)CC2)n1`, the cytotoxicity at 10 µM is -17.9%.

`O=S(=O)(NCCSc1nncn1C1CC1)c1ccccc1`: the cytotoxicity at 10 µM is -14.1%.

As for `CCS(=O)(=O)NC(CCSC)C(=O)Nc1ccc(C)cc1C` (stereo not given), the cytotoxicity at 10 µM was -8.9%.

For `CN(Cc1cccc(F)c1)C(=O)CS(=O)(=O)Cc1c(Cl)cccc1Cl`, the cytotoxicity at 10 µM is -2.81%.

On to `CN1CCN(C(=O)CCc2cccnc2)c2ccc(F)cc21`, for which the cytotoxicity at 10 µM was -2.23%.

Take `COCCC1(CNC(=O)NC2CCCN(C)C2)CC1` (stereo not given): the cytotoxicity at 10 µM was -0.926%.

As to `O=C(O)CC(NC(=O)c1cc(Br)c[nH]1)c1ccccc1` (stereo not given), the cytotoxicity at 10 µM turned out to be 1.22%.

As to `N#Cc1cccc(CS(=O)(=O)NCC(O)Cc2ccccc2)c1` (stereo not given), the cytotoxicity at 10 µM turned out to be 2.99%.

Consider `CCOC(CC)C(=O)NCc1ccnc(Oc2ccc(F)cc2)c1` (stereo not given), for which the cytotoxicity at 10 µM is -1.43%.

As to `CC(C)[C@H]1COC(=O)N1Cc1nncn1C(C)C`, the cytotoxicity at 10 µM is -9.17%.

Take `COc1ccccc1OC1(C(=O)O)CCN(c2ncccc2F)CC1`: the cytotoxicity at 10 µM was -12.9%.

As for `Cc1ccc(C)c2c(O)cc(CNCC(=O)N3CCCC3)nc12`, the cytotoxicity at 10 µM was -12.4%.

As for `COCC(NC1CSCCSC1)c1ccnn1C` (stereo not given), the cytotoxicity at 10 µM is 4.34%.

Regarding `Nc1nc(NCCc2[nH]nc3c2CCCC3)cc(N2CCOCC2)n1`, the cytotoxicity at 10 µM is 0.666%.

For `COc1ccc(OC)c(-c2nc(CN(C)Cc3noc(C)n3)c(C)o2)c1`, the cytotoxicity at 10 µM is -3.7%.

Consider `COC(=O)CNC(=O)N1CCC2(CC1)CC(c1ccccc1)CN(C)C2` (stereo not given), for which the cytotoxicity at 10 µM stood at 0.761%.

Regarding `CN(Cc1ccn[nH]1)C(=O)CCC(=O)NC1CCCC1`, the cytotoxicity at 10 µM was 0.324%.

`Cc1ccc(C(=O)N2CCC(C(F)(F)F)CC2)cc1N1CCNC1=O`: the cytotoxicity at 10 µM worked out at 2.01%.

In the case of `COC(=O)[C@@H]1C[C@H](NC(=O)c2cc(=O)[nH]c3ccc(C)cc23)CN1C`, the cytotoxicity at 10 µM turned out to be 6.46%.

Consider `CCN1CCC2(CCC1=O)CN(c1cnc3ccccc3n1)CCN2C` (stereo not given), for which the cytotoxicity at 10 µM was determined as 1.79%.

With `Oc1cc(CCC2CCCCN2)cc(-c2cccnc2)c1` (stereo not given), the cytotoxicity at 10 µM turned out to be 4.11%.

Turning to `Cc1ccc2nc(C)c(C)c(C(=O)NCCCn3cnnc3)c2c1`, the cytotoxicity at 10 µM was -2.89%.

On to `Cc1nc(-c2cc(F)c3c(c2)CC(CN)O3)c[nH]1` (stereo not given), for which the cytotoxicity at 10 µM came out at 9.15%.

With `COc1cccc(CC2(C(=O)O)CCN(c3ccc(Cl)cn3)CC2)c1`, the cytotoxicity at 10 µM is -14%.

For the compound `C=C(C)COc1ccccc1C(=O)NCCCc1nnn[nH]1`, the cytotoxicity at 10 µM is -1.82%.

For the compound `Cc1nonc1CN(C)Cc1nc(-c2ccccc2Cl)oc1C`, the cytotoxicity at 10 µM is -3.04%.

With `O=C1CCC2(CCN(Cc3ccc(F)cc3Cl)CC2)CN1CCO`, the cytotoxicity at 10 µM stood at 5.29%.

Turning to `Cc1nc2cc(C(=O)N3C[C@@H](C(=O)O)[C@H](c4ccncc4)C3)ccc2[nH]1`, the cytotoxicity at 10 µM was found to be 0.682%.

With `Cc1ccc(C2(O)CCN(C(=O)Cn3cc(C)c(=O)[nH]c3=O)CC2)nc1`, the cytotoxicity at 10 µM is -7.22%.

On to `c1ccc(C(Cn2cccn2)Nc2cnccn2)cc1` (stereo not given), for which the cytotoxicity at 10 µM was determined as 2.99%.

Regarding `CN(CC1Cc2ccccc2CN1C)c1nc(N)nc2c1CCNCC2` (stereo not given), the cytotoxicity at 10 µM came out at 0.0642%.

Take `Cc1ccc(C(=O)Nc2cn[nH]c2)cc1`: the cytotoxicity at 10 µM was -8.83%.

Regarding `Cc1cc(C)n(CC2CCCN2C(=O)CCc2nccs2)n1` (stereo not given), the cytotoxicity at 10 µM was -7.07%.

As for `Cc1cnn(CC2CCCN2Cc2nc(N)c3ccccc3n2)c1` (stereo not given), the cytotoxicity at 10 µM is -29.5%.

Take `CS(=O)(=O)c1ccc(OCCCN2CCc3cncnc3C2)cc1`: the cytotoxicity at 10 µM was -15.3%.

As for `COc1ccc(C(O)CN2CC(n3nc(C)cc3C)C2)cc1` (stereo not given), the cytotoxicity at 10 µM is -15.3%.

With `CCn1cc(CN2CCCN(C(=O)CCc3ccncc3)CC2)cn1`, the cytotoxicity at 10 µM is -11.1%.

With `CC(C)n1ccnc1CN1CCCN(C(=O)c2nccnc2N)CC1`, the cytotoxicity at 10 µM is -7.26%.

As to `CC(NC(=O)NCCCc1n[nH]c(N)c1C#N)c1ccccc1` (stereo not given), the cytotoxicity at 10 µM was -7.21%.

`Cc1nn(C)cc1CCC(=O)N1CCCC(n2cncn2)C1` (stereo not given): the cytotoxicity at 10 µM came to 1.9%.

Turning to `Cc1nc(C)n(C2CCCN(C(=O)c3ccccc3C)C2)n1` (stereo not given), the cytotoxicity at 10 µM was determined as 1.59%.

Turning to `CC(=O)Nc1nc(C(=O)Nc2ccc(F)cc2)cs1`, the cytotoxicity at 10 µM was 6.47%.

`O=C(CN(C1=NCCCC1)c1ccccc1)c1ccc(OC(F)F)cc1`: the cytotoxicity at 10 µM is 2.88%.

Consider `CNC(=O)[C@@H]1CCO[C@@H]2CCN(Cc3ccsc3)C[C@H]21`, for which the cytotoxicity at 10 µM was -78.3%.

`C[C@@H]1C(=O)NC[C@H]2CN(Cc3ccc4c(c3)OCO4)C[C@H]21`: the cytotoxicity at 10 µM turned out to be 1.44%.

On to `CN(C)CCn1c2c(ccc1=O)CC(NCc1cnn(C)c1)CC2` (stereo not given), for which the cytotoxicity at 10 µM is -105%.

Turning to `Cc1cnc(N2CCc3cc(C(=O)O)c(N(C)C)nc3CC2)nc1`, the cytotoxicity at 10 µM is -104%.

With `Cc1ccc(C(=O)N2C[C@@H]3OCCN(C)[C@@H]3C2)cn1`, the cytotoxicity at 10 µM was -68.3%.

`Cn1ccnc1CN1CCC(F)(F)C2(CCN(c3cccnc3)C2)C1` (stereo not given): the cytotoxicity at 10 µM is -98.8%.

As for `CN(Cc1cccnc1)CC1CN(C(=O)C2CC2)Cc2nccn2C1` (stereo not given), the cytotoxicity at 10 µM was -79.8%.

`Cc1ccc(N2CC[C@@H]3[C@@H]2CCN3C(=O)Cc2cccs2)nn1`: the cytotoxicity at 10 µM is -99.8%.

With `Cc1ccc(N2CC[C@H]3O[C@H](C(=O)NCc4ccco4)CC[C@H]32)nn1`, the cytotoxicity at 10 µM was -71.9%.

For `c1ccc(CN2CCC3(CC2)CC(Oc2cccnc2)C3)nc1`, the cytotoxicity at 10 µM is -111%.

With `Cc1cccc(CN2C(=O)CC[C@@H]3[C@H]2CCN3Cc2cccnc2)n1`, the cytotoxicity at 10 µM was -74.6%.

With `Cc1cccc(C(=O)N2C[C@@H]3C(CC(=O)Nc4cccnc4)[C@@H]3C2)n1` (stereo not given in full), the cytotoxicity at 10 µM is -0.39%.

As to `O=C(CCc1n[nH]c2c1CCCC2)N1C[C@H]2CC[C@@H](C1)N(CC1CC1)C2`, the cytotoxicity at 10 µM is -3.73%.

`COc1ccnc(N2C[C@H]3CC[C@@H](C2)N(CC2CC2)C3)n1`: the cytotoxicity at 10 µM is -0.65%.
